Compound activity deposited in PubChem by several laboratories.
SMARCA2 act: activators of SMARCA2 function; MG213 cells, MMTV-luciferase reporter, dexamethasone, overnight; activation, % at 9.1 µM; hit rate 1% among 370,000; AID 652017; in the data active = activation above about 7.8%;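 also: 0% = vehicle wells and 100% = reference activator wells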
Efflux pump inh: inhibitors of Candida antifungal efflux pumps expressed in yeast; S. cerevisiae Candida pump triplex, Nile Red efflux; inhibition, % at 10 µM; hit rate 0.44% among 330,000; AID 485275;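 active = plate passing quality check with inhibition over a set limit, or well fluorescence over plate mean plus 4 SD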;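 also: Nile Red retained in pooled yeast measured as flow cytometry median fluorescence; 0% = buffer negative control and 100% = Enniatin B positive control; higher means more Nile Red kept so more efflux inhibition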
Tb MetRS inh: blocks T. brucei methionyl-tRNA synthetase activity. hit rate 0.4% among 360,000. inhibition, % at 11.9 µM. purified T. brucei MetRS, ATP depletion, Kinase-Glo luminescence;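 active = inhibition above a per-plate cutoff of the control wells' mean inhibition plus 3 SD, cut at about 5.5% in these data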;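 also: 0% = DMSO wells median and 100% = median of wells with control inhibitor compound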
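Assay system: T. brucei methionyl-tRNA synthetase, purified | Medium: HEPES buffer with MgCl2, KCl, DTT, spermine, BSA, pyrophosphatase | Compound: 11.9 µM single point | Incubation: 15 min enzyme-compound preincubation, 2 h reaction, 10 min detection, 25 °C | Measured by: Kinase-Glo luciferase luminescence reporting remaining unconsumed ATP | Measure: % inhibition normalized to control-well medians | Replication: Singlicate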
AHR act: human AHR activation; P35869; AHR-responsive luciferase reporter cells, luminescence; activation, % at 5 µM; hit rate 2.5% among 320,000; AID 2796; in the data active = activation above about 47%;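 also: 0% = vehicle wells and 100% = reference agonist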
Target sequence (P35869 whole entry, looked up): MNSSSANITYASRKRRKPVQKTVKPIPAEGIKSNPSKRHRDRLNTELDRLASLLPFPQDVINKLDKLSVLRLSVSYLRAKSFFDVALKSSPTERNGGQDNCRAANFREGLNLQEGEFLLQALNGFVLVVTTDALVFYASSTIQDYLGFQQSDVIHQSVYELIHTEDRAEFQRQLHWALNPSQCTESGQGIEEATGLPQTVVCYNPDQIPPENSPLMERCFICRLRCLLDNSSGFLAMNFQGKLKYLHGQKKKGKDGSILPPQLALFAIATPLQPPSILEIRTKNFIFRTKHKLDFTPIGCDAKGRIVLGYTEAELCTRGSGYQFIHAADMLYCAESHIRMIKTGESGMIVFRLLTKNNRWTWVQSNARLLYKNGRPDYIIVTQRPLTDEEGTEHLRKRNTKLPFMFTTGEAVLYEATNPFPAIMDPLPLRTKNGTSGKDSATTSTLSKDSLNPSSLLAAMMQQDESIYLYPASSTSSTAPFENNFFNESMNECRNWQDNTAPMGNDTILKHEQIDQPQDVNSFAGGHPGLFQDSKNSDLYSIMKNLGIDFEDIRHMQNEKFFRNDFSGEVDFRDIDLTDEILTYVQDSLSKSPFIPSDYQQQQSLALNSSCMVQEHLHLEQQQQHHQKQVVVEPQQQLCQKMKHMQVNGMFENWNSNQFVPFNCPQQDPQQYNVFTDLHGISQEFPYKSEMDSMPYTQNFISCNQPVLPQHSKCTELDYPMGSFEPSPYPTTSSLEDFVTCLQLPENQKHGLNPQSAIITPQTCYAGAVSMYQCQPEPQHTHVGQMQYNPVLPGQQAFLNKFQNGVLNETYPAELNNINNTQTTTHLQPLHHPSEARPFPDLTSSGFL
TAG inh: triacylglycerol accumulation inhibition; H9c2 cells, Nile Red lipid (TAG) fluorescence; cells loaded with 200 µM oleic acid; inhibition, % at 12.5 µM; hit rate 0.66% among 230,000; AID 651582;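 active = pattern-corrected inhibition of lipid staining of at least 50% with the nuclear-stain viability signal not falling by more than 50%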;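 also: 0% = DMSO wells and 100% = triacsin C control wells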
Yeast cmpd fluor: counter-screen for efflux pump inhibitors: compound fluorescence | shares compounds with Efflux pump inh | fluorescence ratio to DMSO, % at 10 µM | hit rate 4% among 1,700 | S. cerevisiae AD/pABC3, flow cytometry | AID 588517;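 active = fluorescence ratio to DMSO above its plate's cutoff, the plate mean ratio plus 5 SD, cut at about 210% in these data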;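 also: unstained yeast with no Nile Red so the signal is compound autofluorescence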
Mdr1 pump inh: Candida Mdr1 efflux pump inhibition; shares compounds with Efflux pump inh; S. cerevisiae AD/CaMDR1, Nile Red efflux, flow cytometry; inhibition, % at 10 µM; hit rate 1% among 1,700; in the data active = inhibition above about 26%;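 also: 0% = DMSO vehicle and 100% = reference inhibitor; higher means more Nile Red retained so more efflux inhibition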
CaCdr2 efflux inh: inhibitors of Candida albicans Cdr2 efflux pump | S. cerevisiae AD/CaCDR2, Nile Red retention, flow cytometry | Nile Red retention ratio vs DMSO, % at 10 µM | AID 588520 | hit rate 4% among 1,700 | shares compounds with Efflux pump inh; in the data active = Nile Red retention ratio vs DMSO above about 190%;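 also: higher ratio means more blocking of Cdr2 efflux of the dye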
Cdr1 pump inh: blocks the Candida albicans Cdr1 efflux pump in yeast; S. cerevisiae AD/CaCDR1, Nile Red efflux, flow cytometry; inhibition, % at 10 µM; hit rate 1% among 1,700; shares compounds with Efflux pump inh;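 active = inhibition above the screen-wide mean plus twice its standard deviation, cut at about 32% in these data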
Starred values were filed as active, the others as inactive; nt = no result shown; + = active, no number. An excerpt weighted towards active compounds, which were near 4.1% of everything screened.

SMILES	SMARCA2 act	Efflux pump inh	Tb MetRS inh	AHR act	TAG inh	Yeast cmpd fluor	Mdr1 pump inh	CaCdr2 efflux inh	Cdr1 pump inh
O=C(Nc1c(-c2ccc(C(F)(F)F)cc2)nc2ncccn12)c1ccccc1	-2	nt	nt	nt	nt	nt	nt	nt	nt
COc1ccc(NC(=O)CC2Nc3ccccc3NC2=O)c([N+](=O)[O-])c1 (stereo unspecified)	-4	0	-1	6	8	nt	nt	nt	nt
O=C(CSc1ncccc1C(=O)O)NC12CC3CC(CC(C3)C1)C2	-4	0.5*	0	0	0	104	0	104	0
O=C(c1ccc(Br)cc1)N1CCC(C(=O)N2CCN(c3ccccc3)CC2)CC1	-3	0	-1	-1	nt	nt	nt	nt	nt
O=C(Nc1cc(F)cc(F)c1)c1ccc(NCCc2ccccc2)c([N+](=O)[O-])c1	-2	13*	0	57*	nt	101	0	102	0
CCN(CC)C(=O)CC[C@H]1CC[C@]2(CCCN(Cc3cccs3)C2)O1	-3	nt	nt	nt	nt	nt	nt	nt	nt
O=C(C1CCC1)N1CCc2cc(S(=O)(=O)Nc3ccc4c(c3)OCCO4)ccc21	-3	0	-1	8	-30	112	0	95	0
COc1ccc(NS(=O)(=O)c2cc(NC(=O)c3cccnc3Cl)ccc2N2CCCC2)cc1	-7	0.5*	0	13	-1	116	0	99	0
Cc1ccc2[nH]c(O)c(N=Nc3ccccc3C)c2c1	0	0	0	15	nt	nt	nt	nt	nt
CC(C)(C)NC(=O)NC(=O)CSc1ncccn1	-3	0	0	-3	-19	nt	nt	nt	nt
COc1ccc([C@H]2[C@H](C(=O)C(C)(C)C)N3N=Cc4ccccc4C3[C@]23N=C(c2ccccc2)OC3=O)cc1 (stereo partly specified)	0	0.8*	0	10	12	121	0	129	0
O=C(NC(=O)c1ccccc1)Nc1ccc(Cl)cn1	4	0.4*	0	14	-4	103	0	96	0
COc1ccc(-n2ncc3c2CC(C)(C)CC3NC(=O)c2cnc(C)cn2)cc1 (stereo unspecified)	2	0	0	2	nt	105	0	96	0
Cc1cnc(C(=O)NC2CC(C)(C)Cc3c2cnn3-c2ccccc2)cn1 (stereo unspecified)	-1	1	0	-3	-1	98	0	107	0
CSc1nc2ccc(S(N)(=O)=O)cc2s1	-2	12*	-1	11	nt	101	0	106	0
COc1ccc(-c2nnn3c2C2c4cc(-c5cccc(F)c5)ccc4CCN2C(=O)C3)cc1 (stereo unspecified)	-4	nt	nt	nt	nt	nt	nt	nt	nt
COc1cc(S(=O)(=O)Nc2ccccn2)ccc1F	-1	0.7*	0	8	nt	104	0	104	0
Cc1ccc(-c2cc(C(=O)NN=C/C=C/c3ccco3)[nH]n2)cc1C	-7	nt	nt	nt	nt	nt	nt	nt	nt
Cn1c(=O)n(Cc2ccc(F)cc2)c(=O)c2c1nc1n2CCN1Cc1ccco1	-2	0	0	2	4	nt	nt	nt	nt
O=C(NCc1ccccc1)[C@@H]1CCCN1C(=O)[C@H]1CCCN1C(=O)c1ccc(Cl)cc1	-4	nt	nt	nt	nt	nt	nt	nt	nt
O=C1/C(=C/c2ccc(F)cc2)SC(=S)N1Nc1ncc(C(F)(F)F)cc1Cl	0	0	-1	0	-13	100	0	108	0
CCCCOCCCNC(=O)C[C@H]1C[C@@]2(C(=O)OC)C(=C[C@H](COCc3ccccc3)O[C@@H]2C)N(Cc2ccco2)C1=O	1	nt	nt	nt	nt	nt	nt	nt	nt
COc1ccc(/C=C(/NC(=O)c2ccccc2)c2nc3ccccc3[nH]2)cc1OC	-3	0	0	10	-24	nt	nt	nt	nt
COc1ccc(C(=O)/C=C/c2ccc(O)cc2)c(O)c1C/C=C(\C)CCC=C(C)C	1	1.3*	0	4	nt	109	0	116	0
Cc1nn2c3c(cnc2c1-c1ccccc1)C(=O)CCC3	-3	0.6*	0	6	4	106	0	103	0
SMILES	SMARCA2 act	Efflux pump inh	Tb MetRS inh	AHR act	TAG inh	Yeast cmpd fluor	Mdr1 pump inh	CaCdr2 efflux inh	Cdr1 pump inh
Cc1ccc(C)c(NC(=O)CCC(=O)N/N=C/c2cc([N+](=O)[O-])ccc2O)c1	-3	1.4*	-2	0	4	103	0	97	0
O=C(Nc1ccccc1-c1nnc(SCc2ccc(Cl)cc2)o1)c1ccccc1	1	0.5*	0	4	nt	100	0	118	0
COc1ccc(C2N=C(Nc3ccc(C)cc3)Nc3nc(C)cc(=O)n32)cc1 (stereo unspecified)	-3	0.4*	0	18	10	99	0	97	0
Cc1ccc(Nc2c(-c3ccc(N4CCOCC4)cc3)nc3ncccn23)cc1	-2	0.9*	0	14	5	108	0	106	0
S=C(NCc1ccccc1)N1CCc2ccccc2C1	4	0	0	4	-14	93	0	100	0
C[C@H]1CCCN1c1ccc2c(c1)O[C@@H]1CCN(C1)S2(=O)=O	-2	nt	nt	nt	nt	nt	nt	nt	nt
COc1ccc(NC(=O)CSc2nc3c(c(=O)n2-c2ccccc2OC)SCC3)cc1	-2	1.1*	0	2	-1	79	0	93	0
C/C=C(\C)CN1CCN(c2ccc(C)cc2)CC1	1	0.4*	-1	5	13	100	0	91	0
CCn1c(C(=O)N2CCCC(C(=O)NCCc3ccc(C)cc3)C2)cc2sccc21 (stereo unspecified)	-3	1.0*	0	1	nt	103	0	94	0
COc1cccc(/C=C(\C#N)c2nc3ccccc3[nH]2)c1OCC(=O)O	6	0	-1	19	nt	nt	nt	nt	nt
C=CCn1c(NCc2ccccc2O)nc2ccccc21	1	0	0	-1	-16	nt	nt	nt	nt
CCn1ncc(/C=C/C(=O)c2ccccc2)c1C	6	11*	1	2	nt	106	0	91	0
COc1ccc(-n2c(Cc3cccn3C)nnc2SCC(=O)Nc2cccc(F)c2)cc1	0	0	0	0	21	84	0	100	0
